# Results: ChEMBL document CHEMBL5346884, “Discovery, synthesis and mechanism study of 2,3,5-substituted [1,2,4]-thiadiazoles as covalent inhibitors targeting 3C-Like protease of SARS-CoV-2” (Eur J Med Chem, 2023)
# Legend:
# [1] = target: T1, Replicase polyprotein 1ab (Severe acute respiratory syndrome coronavirus 2, UniProt P0DTD1); experiment: Inhibition of full-length recombinant SARS-CoV-2 3CL protease expressed in Escherichia coli BL21 (DE3) cells using fluorogenic MCA-AVLQSGFR-Lys (Dnp)-Lys-NH2 substrate preincubated for 10 mins followed by substrate addition measured for 3.5 mins by FRET assay
# [2] = target: Replicase polyprotein 1ab (Severe acute respiratory syndrome coronavirus 2) (UniProt P0DTD1); experiment: Binding affinity to full-length recombinant SARS-CoV-2 3CL protease expressed in Escherichia coli BL21 (DE3) cells assessed as Gibbs free energy change by MM-GBSA method
# [3] = system: SARS-CoV-2; experiment: Antiviral activity against SARS-CoV-2 infected in African green monkey Vero E6 cells assessed as reduction in viral replication incubated for 24 hrs by qRT-PCR analysis; type: functional, organism-based; settings: Severe acute respiratory syndrome coronavirus 2, Vero C1008, 24 h
# [4] = system: Vero C1008; experiment: Cytotoxicity against African green monkey Vero E6 cells incubated for 24 hrs by WST-8 assay; type: toxicity, cell-based; settings: chlorocebus sabaeus, vero c1008, 24 h
# How it was run: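 Vero E6 cells grown in DMEM with 10% FBS at 37 °C, 5% CO₂. Compounds tested as 2-fold dilutions, 9 concentrations, in DMEM with 2% FBS, triplicate per concentration, for 24 h. WST-8 added and absorbance read at 450 nm after 0.5–1 h. Viability expressed relative to DMSO control.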
# [5] = target: T1, Replicase polyprotein 1ab; experiment: Inhibition of SARS-CoV-2 PLpro using RLRGG-AMC substrate preincubated for 30 mins followed by substrate addition measured for 5 mins by fluorescence based assay
# How it was run: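 PLpro at 50 nM with serially diluted compound in 50 mM HEPES pH 7.5, 0.1 mg/mL BSA, incubated 30 min. RLRGG-AMC added to 20 μM final. Fluorescence (ex 360/em 460 nm) read every 1 min for 5 min. Rates compared with DMSO control.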
# [6] = target: Chymotrypsin (Homo sapiens, UniProt Q99895+P17538+P40313+Q6GPI1); experiment: Inhibition of chymotrypsin (unknown origin) using N-succinyl-AAPF-AMC as substrate preincubated for 10 mins followed by substrate addition measured for 10 mins by fluorescence based assay; type: protein assay
# How it was run: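 Chymotrypsin at 5 nM final with serially diluted compound in PBS pH 7.4, incubated 10 min. N-succinyl-AAPF-AMC added at 10 μM final. Fluorescence (ex 380/em 460 nm) read every 1 min for 10 min. Rates relative to DMSO.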
# [7] = target: Cathepsin B (Homo sapiens, UniProt P07858); experiment: Inhibition of human Cathepsin B using Z-RR-AMC as substrate preincubated for 30 mins followed by substrate addition measured for 10 mins by FRET assay
# How it was run: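 Cathepsin B (0.25 units) with compound in 20 mM sodium acetate pH 5.5, 1 mM EDTA, 2 mM DTT, incubated 30 min at ambient temperature. Z-RR-AMC added at 1 μM final. Fluorescence (ex 340/em 440 nm) read every 1 min for 10 min. Rates relative to DMSO.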
# [8] = target: Procathepsin L (Homo sapiens, UniProt P07711); experiment: Inhibition of human Cathepsin L using Z-VVR-AMC as substrate measured for 10 mins by fluorescence based assay
# [9] = target: T1, Replicase polyprotein 1ab; experiment: Binding affinity to CM5 chip-immobilised full-length recombinant SARS-CoV-2 3CL protease expressed in Escherichia coli BL21 (DE3) cells assessed as dissociation constant by SPR analysis
# How it was run: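 SPR at 25 °C in HBS-EP (10 mM HEPES pH 7.4, 150 mM NaCl, 3.0 mM EDTA, 0.05% Tween-20) with 5% DMSO. Protease immobilised at 8000–10000 RU. Compounds were run as an eight-concentration series, with 240 s association and 200 s dissociation. Surface washed with 50% DMSO each cycle.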
# [10] = target: T1, Replicase polyprotein 1ab; experiment: Inhibition of full-length recombinant SARS-CoV-2 3CL protease expressed in Escherichia coli BL21 (DE3) cells using fluorogenic MCA-AVLQSGFR-Lys (Dnp)-Lys-NH2 substrate preincubated for 10 mins followed by substrate addition measured immediately by FRET assay
# How it was run: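 FRET assay: 50 nM protease (final) in 50 mM Tris–HCl pH 7.3, 1 mM EDTA, with serially diluted compound. Compound–enzyme preincubation was 10 min in the standard assay, and 0, 5, 10 or 20 min in the time-dependence test. Substrate added at 10 μM final. Fluorescence (ex 320/em 405 nm) read every 35 s for 3.5 min. Initial rates normalised to DMSO control.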
# [11] = target: T1, Replicase polyprotein 1ab; experiment: Inhibition of full-length recombinant SARS-CoV-2 3CL protease expressed in Escherichia coli BL21 (DE3) cells using fluorogenic MCA-AVLQSGFR-Lys (Dnp)-Lys-NH2 substrate preincubated for 10 mins followed by substrate addition measured after 5 mins by FRET assay
# [12] = target: T1, Replicase polyprotein 1ab; experiment: Inhibition of full-length recombinant SARS-CoV-2 3CL protease expressed in Escherichia coli BL21 (DE3) cells using fluorogenic MCA-AVLQSGFR-Lys (Dnp)-Lys-NH2 substrate preincubated for 10 mins followed by substrate addition measured after 10 mins by FRET assay
# [13] = target: T1, Replicase polyprotein 1ab; experiment: Inhibition of full-length recombinant SARS-CoV-2 3CL protease expressed in Escherichia coli BL21 (DE3) cells using fluorogenic MCA-AVLQSGFR-Lys (Dnp)-Lys-NH2 substrate preincubated for 10 mins followed by substrate addition measured after 20 mins by FRET assay
# Sequence of Procathepsin L (P07711 whole entry): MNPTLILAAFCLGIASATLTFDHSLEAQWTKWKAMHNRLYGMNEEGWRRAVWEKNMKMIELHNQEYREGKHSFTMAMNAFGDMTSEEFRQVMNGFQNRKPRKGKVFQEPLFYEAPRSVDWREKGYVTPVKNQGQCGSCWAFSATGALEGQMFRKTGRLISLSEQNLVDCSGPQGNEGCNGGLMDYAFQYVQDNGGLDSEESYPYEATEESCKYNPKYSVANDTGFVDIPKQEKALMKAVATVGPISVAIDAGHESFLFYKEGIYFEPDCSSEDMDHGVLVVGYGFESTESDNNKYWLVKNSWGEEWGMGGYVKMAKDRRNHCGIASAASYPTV
smiles,measurement,setting,value
c1ccc(-c2n/c(=N\C3CC3)sn2-c2ccccc2)cc1,IC50,[1],0.143 µM
C/N=c1\nc(-c2ccc(Cl)cc2)n(-c2ccccc2)s1,IC50,[1],0.136 µM
FC1(F)CC(/N=c2\nc(-c3ccccc3)n(-c3ccccc3)s2)C1,IC50,[1],0.323 µM
CN=C(S)N=C(Nc1ccccc1)c1ccccc1,IC50,[1],40 µM
same,deltaG,[2],-11.4 kcal/mol
CCOc1ccc(-c2n/c(=N\C)sn2-c2ccc(F)cc2)cc1,IC50,[1],0.462 µM
same,EC50,[3],14.8 µM
same,CC50,[4],> 100 µM
C/N=c1\nc(-c2ccc(F)cc2)n(-c2ccccc2)s1,IC50,[1],0.118 µM
same,IC50,[5],0.448 µM
same,IC50,[6],> 100 µM
same,IC50,[7],> 50 µM
same,IC50,[8],> 100 µM
same,EC50,[3],7.25 µM
same,CC50,[4],> 100 µM
C/N=c1\nc(-c2ccccc2)n(-c2ccccc2)s1,IC50,[1],0.193 µM
same,Kd,[9],0.798 µM
same,IC50,[10],0.409 µM
same,IC50,[11],0.302 µM
same,IC50,[12],0.206 µM
same,IC50,[13],0.191 µM
same,deltaG,[2],-13.9 kcal/mol
same,IC50,[5],0.655 µM
same,IC50,[6],> 100 µM
same,IC50,[7],> 50 µM
same,IC50,[8],> 100 µM
C/N=c1\nc(-c2ccc(OC)cc2)n(-c2cc(F)c(F)c(F)c2)s1,IC50,[1],0.582 µM
same,EC50,[3],9.34 µM
same,CC50,[4],> 100 µM
C/N=c1\nc(-c2ccccc2)n(-c2ccc(F)cc2)s1,IC50,[1],0.124 µM
C/N=c1\nc(-c2ccc(OC)cc2)n(-c2ccc(F)cc2)s1,IC50,[1],0.373 µM
C/N=c1\nc(-c2ccc(OC)cc2)n(-c2ccccc2)s1,IC50,[1],0.165 µM
